In ChEMBL document CHEMBL3351978, “Optimization of 1,2,4-Triazolopyridines as Inhibitors of Human 11β-Hydroxysteroid Dehydrogenase Type 1 (11β-HSD-1)” (ACS Med Chem Lett, 2014):
Converted amounts (≈) assume the structure as drawn. The source made the active and inactive calls. No cut-off for these calls is given here.

How the values were obtained:
[1] = Solubility at pH 7.4; format: physicochemical; conditions: buffer
[2] = Stability in human microsomes assessed as parent compound remaining after 30 mins; format: ADME, Microsome; conditions: read-out: Stability
[3] = Stability in mouse microsomes assessed as parent compound remaining after 30 mins; format: ADME, Microsome; conditions: read-out: Stability
[4] = Stability in […] monkey microsomes assessed as parent compound remaining after 30 mins; format: ADME, Macaca fascicularis, Microsome; conditions: read-out: Stability
[5] = Stability in rat microsomes assessed as parent compound remaining after 30 mins; format: ADME, Microsome; conditions: read-out: Stability
[6] = Tmax in Balb/C mouse at 3.5 mg/kg, po; format: ADME, organism-based; set-up: dose 3.5 mg/kg, route oral; conditions: in vivo
In short: (§1)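 Male Balb/C mice were given a single oral dose of 3.5 mpk in 0.5% methocel/0.1% Tween-80 in water.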

[7] = Cmax in Balb/C mouse at 3.5 mg/kg, po; format: ADME, organism-based; set-up: dose 3.5 mg/kg, route oral; conditions: in vivo; in short: as §1
[8] = AUC (0 to 8 hrs) in Balb/C mouse at 3.5 mg/kg, po; format: ADME, organism-based; set-up: time < 8 hr, dose 3.5 mg/kg, route oral; conditions: plasma; in short: as §1
[9] = system: HEK293-EBNA; assay: Inhibition of cynomolgus monkey recombinant 11beta-HSD-1 expressed in HEK293 EBNA cells using [3H]-cortisone and NADPH by scintillation proximity assay; format: cell-based; conditions: Macaca fascicularis

`Clc1ccc(C2(c3nnc4c(C5CC5)cccn34)CC2)cc1` gave a solubility [1] of 76 µg/mL (≈ 245 µM), a remaining at 0.5 h [2] of 100% and a remaining at 0.5 h [3] of 100%. For the same compound, the remaining at 0.5 h [4] was 100%, the remaining at 0.5 h [5] was 100% and the Tmax [6] was 1 h. The Cmax [7] was 2500 nM, the AUC(0-t) at 8 h [8] was 5.6 µM·h and the inhibition [9] was “Active”.

For `Cc1cccn2c(C3(c4ccc(Cl)cc4)CC3)nnc12`, the inhibition [9] was “Active”.

In the case of `Clc1ccc(C2(c3nnc4c(OC5CCOCC5)cccn34)CC2)cc1`, the inhibition [9] is reported as “Active”.

With `Clc1ccc(C2(c3nnc4c(OC5CCCCC5)cccn34)CC2)cc1` the inhibition [9] was “inactive”.

For `Clc1ccc(C2(c3nnc4c(OC5CCC5)cccn34)CC2)cc1`, the inhibition [9] was “Active”.

For `Clc1ccc(C2(c3nnc4c(OCC5CC5)cccn34)CC2)cc1`, the inhibition [9] was “Active”.

With `Clc1ccc(C2(c3nnc4c(C5CCC5)cccn34)CC2)cc1` the inhibition [9] was “Active”.

For `CC(C)c1cccn2c(C3(c4ccc(Cl)cc4)CC3)nnc12`, the inhibition [9] was “Active”.
